Measurements from ChEMBL document CHEMBL1122761, “Beta 1-selective adrenoceptor antagonists. 3. 4-Azolyl-linked phenoxypropanolamines” (J Med Chem, 1984).

Assays:
[1] = Acid dissociation constant was determined; assay type: ADME
[2] = biological target: Adrenergic receptor beta (Rattus norvegicus) (UniProt P18090+P10608+P26255); experiment: Beta agonist activity against heart rate in rats; assay type: functional, tissue-based
Summary of the method: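 Rats anesthetized with pentobarbitone sodium (75 mg/kg ip) and reserpinized 20-24 h earlier (5 mg/kg ip). Single iv doses into tail vein, up to 20 animals. Blood pressure and heart rate recorded; ED30 = dose giving 30 beats/min heart-rate rise, with 95% confidence limits from log dose-response linear regression.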

[3] = biological target: Beta-1 adrenergic receptor (Rattus norvegicus) (UniProt P18090); experiment: Inhibition of isoprenaline induced tachycardia in anaesthetised rats.; assay type: functional
Beta-1 adrenergic receptor (Rattus norvegicus), sequence (P18090 whole entry, looked up): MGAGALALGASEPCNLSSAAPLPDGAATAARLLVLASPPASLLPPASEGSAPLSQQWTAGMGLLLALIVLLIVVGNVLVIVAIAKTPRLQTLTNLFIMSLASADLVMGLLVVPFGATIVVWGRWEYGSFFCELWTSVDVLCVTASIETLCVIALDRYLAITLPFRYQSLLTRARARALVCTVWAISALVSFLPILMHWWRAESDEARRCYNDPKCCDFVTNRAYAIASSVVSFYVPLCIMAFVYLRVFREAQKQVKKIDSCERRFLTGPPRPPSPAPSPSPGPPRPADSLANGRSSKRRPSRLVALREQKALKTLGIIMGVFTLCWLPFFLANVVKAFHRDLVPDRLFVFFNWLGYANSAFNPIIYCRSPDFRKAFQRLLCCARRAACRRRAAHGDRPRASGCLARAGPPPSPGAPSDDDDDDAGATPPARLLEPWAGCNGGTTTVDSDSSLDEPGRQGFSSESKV
Summary of the method: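 Pentobarbitone-anesthetized rats (75 mg/kg ip), bilaterally vagotomized, tracheal cannula. Isoprenaline given via right femoral vein; carotid blood pressure and tachograph heart rate recorded. Test compound injected 5 min after isoprenaline, cumulative doses up to 2 mg/kg. ED50 (50% reduction of control isoprenaline response) with 95% confidence limits by linear regression of log dose-response.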

[4] = biological target: Beta-2 adrenergic receptor (Rattus norvegicus) (UniProt P10608); experiment: Beta-2 adrenergic receptor antagonism in rats anesthetized with pentobarbitone sodium (75 mg/kg ip)
Beta-2 adrenergic receptor (Rattus norvegicus), sequence (P10608 whole entry, looked up): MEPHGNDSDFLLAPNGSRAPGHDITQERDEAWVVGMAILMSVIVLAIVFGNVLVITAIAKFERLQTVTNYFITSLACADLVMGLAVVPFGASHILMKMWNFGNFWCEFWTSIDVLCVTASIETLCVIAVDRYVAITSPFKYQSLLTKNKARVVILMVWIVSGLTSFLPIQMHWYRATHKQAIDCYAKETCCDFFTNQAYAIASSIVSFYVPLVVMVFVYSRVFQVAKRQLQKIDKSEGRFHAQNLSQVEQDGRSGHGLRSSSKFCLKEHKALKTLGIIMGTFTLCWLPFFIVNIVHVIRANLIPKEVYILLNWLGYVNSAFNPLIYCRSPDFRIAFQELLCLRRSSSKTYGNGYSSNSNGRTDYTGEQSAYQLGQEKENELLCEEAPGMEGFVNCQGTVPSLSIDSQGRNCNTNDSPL

[5] = biological target: Beta-2 adrenergic receptor (Rattus norvegicus) (UniProt P10608); experiment: Inhibition of isoprenaline induced […] response in anaesthetised rats.

| pKa [1] | ED50 [3] [mg/kg] | ED50 [4] [mg/kg] | ED50 [5] [mg/kg] | Compound | ED30 [2] [mg/kg] |
| --- | --- | --- | --- | --- | --- |
| < 0.6 | 0.024 | 0.523 | – | CC(C)NCC(O)COc1ccc(OCCn2cc(Cl)cn2)cc1 (centres undefined) | 0.194 |
| < 0.6 | 0.004 | – | 2.43 | CC(C)NCC(O)COc1ccc(OCn2cc(Cl)cn2)cc1 (centres undefined) | 0.007 |
| 2 | 0.05 | > 2 | – | CC(C)NCC(O)COc1ccc(OCCn2cccn2)cc1 (centres undefined) | > 1 |
| < 1 | 0.011 | – | > 2 | CC(C)NCC(O)COc1ccc(OCn2nccn2)cc1 (centres undefined) | 0.019 |
| – | 1.27 | > 2 | – | CC(C)NCC(O)COc1ccc(OCCn2nnc3ccccc32)cc1 (centres undefined) | > 1 |
| – | 0.598 | > 2 | – | CC(C)NCC(O)COc1ccc(Cn2cccn2)cc1 (centres undefined) | > 1 |
| 7.2 | 0.62 | > 1 | – | CC(C)NCC(O)COc1ccc(Cn2ccnc2)cc1 (centres undefined) | > 1 |
| – | 0.128 | > 2 | – | CC(C)NCC(O)COc1ccc(SCCn2cccn2)cc1 (centres undefined) | > 1 |
| – | 0.057 | > 2 | – | CC(C)NCC(O)COc1ccc(OCCn2nc3c(n2)CCCC3)cc1 (centres undefined) | > 1 |
| – | 0.186 | > 1 | – | CC(C)NCC(O)COc1ccc(CCn2ccnc2)cc1 (centres undefined) | > 1 |
| 1.25 | 0.04 | – | > 2 | CC(C)NCC(O)COc1ccc(OCn2ccnn2)cc1 (centres undefined) | 0.05 |
| 2 | 0.028 | – | > 2 | CC(C)NCC(O)COc1ccc(OCn2cccn2)cc1 (centres undefined) | > 1 |
| 3.2 | 0.17 | > 2 | – | CC(C)NCC(O)COc1ccc(OCCn2cncn2)cc1 (centres undefined) | > 1 |
| – | 0.97 | > 2 | – | CC(C)NCC(O)COc1ccc(OCCn2ccnc2)cc1 (centres undefined) | > 1 |
| < 1 | 0.014 | > 2 | – | CC(C)NCC(O)COc1ccc(OCCn2nccn2)cc1 (centres undefined) | 0.014 |
| – | 0.783 | > 2 | – | CC(C)NCC(O)COc1ccc(CCCn2cccn2)cc1 (centres undefined) | > 1 |
| 2 | 0.209 | > 2 | – | CC(C)NCC(O)COc1ccc(CCn2cccn2)cc1 (centres undefined) | > 1 |
| – | 0.327 | > 2 | – | CC(C)NCC(O)COc1ccc(SCn2cccn2)cc1 (centres undefined) | > 1 |
| – | 0.16 | > 2 | – | CC(C)NCC(O)COc1ccc(OCCn2cc(-c3ccccc3)cn2)cc1 (centres undefined) | > 1 |
| – | 0.05 | 0.988 | – | CC(C)NCC(O)COc1ccc(OCCn2nc3ccccc3n2)cc1 (centres undefined) | > 1 |
| – | 0.687 | > 2 | – | CC(C)NCC(O)COc1ccc(OCCn2cnc3ccccc32)cc1 (centres undefined) | > 1 |
| – | 0.68 | > 2 | – | CC(C)NCC(O)COc1ccc(OCCCn2cncn2)cc1 (centres undefined) | > 1 |
| – | 0.067 | 1.04 | – | CC(C)(C)NCC(O)COc1ccc(OCCn2cccn2)cc1 (centres undefined) | 0.154 |
| – | 0.334 | > 2 | – | CC(C)NCC(O)COc1ccc(OCCCn2cccn2)cc1 (centres undefined) | > 1 |
| 3.2 | 0.233 | > 2 | – | CC(C)NCC(O)COc1ccc(CCn2cncn2)cc1 (centres undefined) | > 1 |
| – | 0.263 | > 2 | – | CC(C)NCC(O)COc1ccc(OCCn2ncc3ccccc32)cc1 (centres undefined) | > 1 |
